Consider 2 compounds from ChEMBL document CHEMBL4414551, “Design, Synthesis, and Biological Evaluation of Substituted 4,6-Dihydrospiro[[1,2,3]triazolo[4,5-b]pyridine-7,3'-indoline]-2',5(3H)-dione Analogues as Potent NS4B Inhibitors for the Treatment of Dengue Virus Infection” (J Med Chem, 2019).

In series [1] the test system is dengue virus type 2. Put plainly: Antiviral activity against Dengue virus 2 isolate P0 infected in human HuH7 cells incubated for 3 days by viral reduction assay. It is filed as functional, organism-based. The conditions noted are these: isolate P0, Huh-7, 72 h.
Series [2] can be described thus: Cytotoxicity in human HuH7 replicon cells infected with Dengue virus 2 NGC assessed as reduction in cell viability incubated for 48 hrs by Cell-titer-Glo reagent based assay. More on the design: species or system Huh-7. Summed up: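 Huh7 cells or Huh7 replicon cells plated, then held at 37 °C with 5% CO₂ overnight. Exposed to 2-fold serial compound dilutions for 48 h, in duplicate. Viability read with CellTiter-Glo and normalized to 0.45% DMSO wells set at 100%. CC50 from four-parameter logistic fit.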

The subject of a further series is dengue virus type 4. The series can be described thus: Antiviral activity against Dengue virus 4 D4MY01-22713 infected in human HuH7 replicon cells expressing Renilla luciferase and neomycin-resistance genes assessed as reduction in viral replication incubated for 48 hrs by luciferase reporter replicon-based assay. It counts as functional, organism-based. The following applies: D4MY01-22713, Huh-7, 48 h. Summed up:
(§1)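 Huh7 cells stably carrying a Renilla luciferase/neomycin-resistance replicon (DENV-1 WestPac, DENV-2 NGC, DENV-3 D3MY05-34640 or DENV-4 D4MY01-22713). Cells seeded at 10k per well and incubated overnight at 37 °C, 5% CO2. Then exposed to 2-fold serial compound dilutions for 48 h, in duplicate. Luciferase read with a live-cell substrate. EC50 from four-parameter logistic fit.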

The subject of another series is dengue virus type 3. Put plainly: Antiviral activity against Dengue virus 3 D3MY05-34640 infected in human HuH7 replicon cells expressing Renilla luciferase and neomycin-resistance genes assessed as reduction in viral replication incubated for 48 hrs by luciferase reporter replicon-based assay. The following applies: D3MY05-34640, Huh-7, 48 h. It is filed as functional, organism-based. Summed up:
as §1

Series [3] deals with dengue virus type 2. Put plainly: Antiviral activity against Dengue virus 2 NGC infected in human HuH7 replicon cells expressing Renilla luciferase and neomycin-resistance genes assessed as reduction in viral replication incubated for 48 hrs by luciferase reporter replicon-based assay. It counts as functional, organism-based. The following applies: Huh-7, 48 h. In a few lines: as §1

In the next series the test system is dengue virus type 1. The series can be described thus: Antiviral activity against Dengue virus 1 WestPac infected in human HuH7 replicon cells expressing Renilla luciferase and neomycin-resistance genes assessed as reduction in viral replication incubated for 48 hrs by luciferase reporter replicon-based assay. The conditions noted are these: Huh-7, 48 h. It counts as functional, organism-based. In a few lines: as §1

Series [4] concerns dengue virus type 2. Put plainly: Antiviral activity against Dengue virus 2 D2Y98P infected in A129 mouse model of dengue viremia assessed as reduction in viral loads in sera at 100 mg/kg, po BID for 3 days measured day 3 postinfection by viral plaque assay relative to control. It counts as functional. Summed up: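 A129 mice (IFN-α/β receptor knockout), 3 weeks old, n = 6 per group; DENV-2 D2Y98P stock grown in BHK-21 cells, 100 µL at 10⁷ PFU/ml given subcutaneously. Oral dosing started immediately, twice daily for 3 days, as a suspension in 2.5% DMSO, 50% PEG-400 and 47.5% DPBS, or vehicle alone. Retro-orbital bleed on day 3 p.i.; plasma viremia measured by plaque assay; unpaired parametric test.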

Series [5] concerns dengue virus type 2. Put plainly: Antiviral activity against NS3 T606A mutant and NS4B V63L mutant containing Dengue virus 2 isolate P12-VI infected in human HuH7 cells using viral isolates selected by serial passaging in presence of (R)-5'-Chloro-3-((S)-1-(4-chlorophenyl)ethyl)-1'-(2-(dimethylamino)ethyl)-4,6-dihydrospiro[[1,2,3]triazolo[4,5-b]-pyridine-7,3'-indoline]-2',5(3H)-dione incubated for 3 days by viral reduction assay. It counts as functional, organism-based. The following applies: Huh-7.

Series [6] relates to dengue virus type 2. Put plainly: Resistance index, ratio of EC50 for antiviral activity against NS3 T606A mutant and NS4B V63L mutant containing Dengue virus 2 isolate P12-VI infected in human HuH7 cells using viral isolates selected by serial passaging in presence of (R)-5'-Chloro-3-((S)-1-(4-chlorophenyl)ethyl)-1'-(2-(dimethylamino)ethyl)-4,6-dihydrospiro[[1,2,3]triazolo[4,5-b]-pyridine-7,3'-indoline]-2',5(3H)-dione incubated for 3 days by viral reduction assay to EC50 for antiviral activity against Dengue virus 2 isolate P0 infected in human HuH7 cells incubated for 3 days by viral reduction assay. It is filed as functional.

In series [7] the test system is dengue virus type 2. The series can be described thus: Antiviral activity against Dengue virus 2 NGC infected in human HuH7 cells incubated for 48 hrs by viral titer reduction assay. It counts as functional, organism-based. The conditions noted are these: Huh-7, 48 h. In a few lines:
(§2)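 Huh7 cells seeded the day before, then infected with DENV-2 NGC or D2Y98P at MOI 0.3 in the presence of 2-fold serial compound dilutions, in triplicate. After 48 h at 37 °C, infectious virus in the culture fluid was titrated by plaque assay. EC50 from four-parameter logistic fit.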

For series [8], the system named is dengue virus type 2. The series can be described thus: Antiviral activity against Dengue virus 2 D2Y98P infected in A129 mouse model of dengue viremia assessed as reduction in viral morbidity by measuring body weight at 100 mg/kg, po BID for 3 days measured day 3 postinfection by viral plaque assay relative to control. It counts as functional, organism-based.

Series [9] in a line: Tmax in Sprague-Dawley rat at 20 mg/kg, po measured up to 24 hrs by LC-MS/MS analysis. It is filed as ADME, organism-based. The conditions noted are these: in vivo. Summed up:
(§3)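 Male SD rats, n = 3, fasted 12 h, given 20 mg/kg orally. Comparison arm given 10 mg/kg as an iv bolus, n = 3. Both formulated in DMSO:20% HP-β-CD in saline (1:9). Plasma sampled from 15 min (5 min iv) to 24 h. Analysed by LC-MS/MS against an 8-point standard curve with 6 QCs. Parameters derived by non-compartmental analysis.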

The nature of series [10]: Clearance in Sprague-Dawley rat at 20 mg/kg, po measured up to 24 hrs by LC-MS/MS analysis. It counts as ADME, organism-based. The following applies: in vivo. Summed up: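 Male SD rats, N = 3, fasted 12 h; oral 20 mg/kg (alongside a 10 mg/kg i.v. bolus arm) formulated as DMSO solution : 20% HP-β-CD in saline = 1:9. Plasma sampled at 15 min, 30 min, 1, 2, 4, 8 and 24 h. Levels measured by LC-MS/MS against an 8-point standard curve with 6 QCs; parameters from non-compartmental analysis.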

Series [11] in a line: Oral bioavailability n Sprague-Dawley rat at 20 mg/kg measured up to 24 hrs by LC-MS/MS analysis. It is filed as ADME, organism-based. The conditions noted are these: in vivo. Summed up: as §3
The test system of series [12] is dengue virus type 2. The series can be described thus: Antiviral activity against Dengue virus 2 D2Y98P infected in human HuH7 cells incubated for 48 hrs by viral titer reduction assay. It counts as functional, organism-based. The conditions noted are these: Huh-7, 48 h. In a few lines: as §2
Series [13] relates to dengue virus type 2. Put plainly: Resistance index, ratio of EC50 for antiviral activity against NS3 T606A mutant containing Dengue virus 2 isolate P12-II infected in human HuH7 cells using viral isolates selected by serial passaging in presence of DMSO incubated for 3 days by viral reduction assay to EC50 for antiviral activity against Dengue virus 2 isolate P0 infected in human HuH7 cells incubated for 3 days by viral reduction assay. It is filed as functional.

The subject of series [14] is dengue virus type 2. Put plainly: Resistance index, ratio of EC50 for antiviral activity against NS3 T606A mutant containing Dengue virus 2 isolate P12-I infected in human HuH7 cells using viral isolates selected by serial passaging in presence of DMSO incubated for 3 days by viral reduction assay to EC50 for antiviral activity against Dengue virus 2 isolate P0 infected in human HuH7 cells incubated for 3 days by viral reduction assay. It is filed as functional.

For series [15], the system named is dengue virus type 2. Put plainly: Antiviral activity against NS3 T606A mutant and NS4B V63L mutant containing Dengue virus 2 isolate P12-VI infected in human HuH7 cells using viral isolates selected by serial passaging in presence of test compound incubated for 3 days by viral reduction assay. It is filed as functional, organism-based. The following applies: Huh-7, 72 h.

Series [16] relates to dengue virus type 2. Put plainly: Antiviral activity against NS4B V63M and P104S mutant containing Dengue virus 2 isolate P12-V infected in human HuH7 cells using viral isolates selected by serial passaging in presence of test compound incubated for 3 days by viral reduction assay. It counts as functional, organism-based. The conditions noted are these: Huh-7, 72 h.
Series [17] concerns dengue virus type 2. Put plainly: Antiviral activity against NS4B V63M mutant containing Dengue virus 2 isolate P12-IV infected in human HuH7 cells using viral isolates selected by serial passaging in presence of test compound incubated for 3 days by viral reduction assay. It is filed as functional, organism-based. The conditions noted are these: Huh-7, 72 h.
Series [18] concerns dengue virus type 2. The series can be described thus: Antiviral activity against NS3 T606A mutant and NS4B V63M mutant containing Dengue virus 2 isolate P12-III infected in human HuH7 cells using viral isolates selected by serial passaging in presence of test compound incubated for 3 days by viral reduction assay. It counts as functional, organism-based. The following applies: Huh-7, 72 h.

Series [19] relates to dengue virus type 2. The series can be described thus: Antiviral activity against NS3 T606A mutant containing Dengue virus 2 isolate P12-II infected in human HuH7 cells using viral isolates selected by serial passaging in presence of DMSO incubated for 3 days by viral reduction assay. The conditions noted are these: Huh-7, 72 h. It is filed as functional, organism-based.
Series [20] concerns dengue virus type 2. Put plainly: Antiviral activity against NS3 T606A mutant containing Dengue virus 2 isolate P12-I infected in human HuH7 cells using viral isolates selected by serial passaging in presence of DMSO incubated for 3 days by viral reduction assay. It is filed as functional, organism-based. The conditions noted are these: Huh-7, 72 h.
Series [21] concerns dengue virus type 2. The series can be described thus: Resistance index, ratio of EC50 for antiviral activity against NS3 T606A mutant and NS4B V63M mutant containing Dengue virus 2 isolate P12-III infected in human HuH7 cells using viral isolates selected by serial passaging in presence of test compound incubated for 3 days by viral reduction assay to EC50 for antiviral activity against Dengue virus 2 isolate P0 infected in human HuH7 cells incubated for 3 days by viral reduction assay. It is filed as functional.

The test system of series [22] is dengue virus type 2. Put plainly: Resistance index, ratio of EC50 for antiviral activity against NS4B V63M mutant containing Dengue virus 2 isolate P12-IV infected in human HuH7 cells using viral isolates selected by serial passaging in presence of test compound incubated for 3 days by viral reduction assay to EC50 for antiviral activity against Dengue virus 2 isolate P0 infected in human HuH7 cells incubated for 3 days by viral reduction assay. It counts as functional.

The subject of series [23] is dengue virus type 2. The series can be described thus: Resistance index, ratio of EC50 for antiviral activity against NS4B V63M and P104S mutant containing Dengue virus 2 isolate P12-V infected in human HuH7 cells using viral isolates selected by serial passaging in presence of test compound incubated for 3 days by viral reduction assay to EC50 for antiviral activity against Dengue virus 2 isolate P0 infected in human HuH7 cells incubated for 3 days by viral reduction assay. It is filed as functional.

Series [24] relates to dengue virus type 2. The series can be described thus: Resistance index, ratio of EC50 for antiviral activity against NS3 T606A mutant and NS4B V63L mutant containing Dengue virus 2 isolate P12-VI infected in human HuH7 cells using viral isolates selected by serial passaging in presence of test compound incubated for 3 days by viral reduction assay to EC50 for antiviral activity against Dengue virus 2 isolate P0 infected in human HuH7 cells incubated for 3 days by viral reduction assay. It counts as functional.

The structures appear in SMILES notation. Active and inactive are the calls of the source. The calls are words filed in the database; no cut-off is given here.

Turning to `CC(C)CCN1C(=O)[C@]2(CC(=O)Nc3c2nnn3[C@@H](C)c2ccc(Cl)cc2)c2cc(Cl)ccc21`, the 50% effective concentration (EC50) with dengue virus type 2 [1] is 123 nM; with dengue virus type 4, over 5000 nM; with dengue virus type 3 it was 35 nM; with dengue virus type 2 [3] it was 160 nM; in the series on dengue virus type 1, 780 nM; in the series on dengue virus type 2 [5] it was 1960 nM. In addition, the EC50 in the series with dengue virus type 2 [7] is 100 to 108 nM; in the series on dengue virus type 2 [12], 130 nM. Further, the half-maximal cytotoxic concentration (CC50) at 48 h in [2] is over 10000 nM. In the series with dengue virus type 2 [4], the log reduction worked out at 2.4. In the series with dengue virus type 2 [6], the “Ratio EC50” value is recorded as 16. Further, the result in the series on dengue virus type 2 [8] was Active. Moreover, in series [9], the Tmax came out at 1 h. The same compound showed a CL/F in [10] of 59.5 mL/min/kg. This compound returned a bioavailability in [11] of 30%.

Turning to `C[C@@H](c1ccc(Cl)cc1)n1nnc2c1NC(=O)C[C@]21C(=O)N(CCN(C)C)c2ccc(Cl)cc21`, the “Ratio EC50” value in the series with dengue virus type 2 [13] is given as 0.93; in the series on dengue virus type 2 [14], 0.8; in the series with dengue virus type 2 [21], over 100; with dengue virus type 2 [22] it was over 100; in the series on dengue virus type 2 [23], over 100; with dengue virus type 2 [24] it was over 100. Also, the EC50 is 60 nM in the series on dengue virus type 2 [1]; over 6000 nM in the series on dengue virus type 2 [15]; over 6000 nM with dengue virus type 2 [16]; over 6000 nM with dengue virus type 2 [17]; over 6000 nM with dengue virus type 2 [18]; 56 nM in the series with dengue virus type 2 [19]. The EC50 with dengue virus type 2 [20] is 48 nM; in the series with dengue virus type 4, over 5000 nM; in the series on dengue virus type 3 it was 2 nM; in the series on dengue virus type 2 [3] it was 25 nM; with dengue virus type 1, over 5000 nM. In series [2], the 50% cytotoxic concentration (CC50) at 48 h was over 10000 nM.
